# Data published in ChEMBL document CHEMBL3286182, “4-aminoquinolone piperidine amides: noncovalent inhibitors of DprE1 with long residence time and potent antimycobacterial activity” (J Med Chem, 2014).
# The source made the active and inactive calls. No cut-off for these calls is given here.
# Assays:
# [1] = system: Mycolicibacterium smegmatis; assay: Binding affinity to Mycobacterium smegmatis recombinant DprE1 assessed as residence time
# How it was run: (§1)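 Progress curves (fluorescence vs time) recorded at several inhibitor concentrations with 75 nM Msm DprE1 in the FAD/HRP/Amplex Red coupled assay, pH 8.5, 25 °C. A single-step reversible slow-binding model was fitted globally, with vs and vi fitted per concentration and koff and Kiapp shared. Half-life and residence time were derived from koff.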
# Escherichia coli [2] = assay: Antimicrobial activity against Escherichia coli ARC523 at 100 uM; type: functional, organism-based
# How it was run: (§2)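 Nonmycobacterial panel of Candida albicans, Gram-negative and Gram-positive pathogens.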
# Klebsiella pneumoniae = assay: Antimicrobial activity against Klebsiella pneumoniae ARC1865 at 100 uM; type: functional, organism-based; how it was run: as §2
# Haemophilus influenzae [3] = assay: Antimicrobial activity against Haemophilus influenzae ARC158 at 100 uM; type: functional, organism-based; how it was run: as §2
# [4] = biological target: Voltage-gated inwardly rectifying potassium channel KCNH2 (Homo sapiens, UniProt Q12809); assay: Inhibition of human ERG by medium-throughput electrophysiology
# Cytochrome P450 2D6 = Cytochrome P450 2D6 (Homo sapiens, UniProt P10635); assay: Inhibition of CYP2D6 (unknown origin); type: ADME
# How it was run: (§3)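 CYP inhibition IC50 measured on isoforms CYP3A4, CYP2D6, CYP2C9, CYP2C19 and CYP1A2.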
# Cytochrome P450 1A2 = biological target: T1, Cytochrome P450 1A2 (Homo sapiens, UniProt P05177); assay: Inhibition of CYP1A2 (unknown origin); type: ADME; how it was run: as §3
# T1 sequence (P05177 whole entry): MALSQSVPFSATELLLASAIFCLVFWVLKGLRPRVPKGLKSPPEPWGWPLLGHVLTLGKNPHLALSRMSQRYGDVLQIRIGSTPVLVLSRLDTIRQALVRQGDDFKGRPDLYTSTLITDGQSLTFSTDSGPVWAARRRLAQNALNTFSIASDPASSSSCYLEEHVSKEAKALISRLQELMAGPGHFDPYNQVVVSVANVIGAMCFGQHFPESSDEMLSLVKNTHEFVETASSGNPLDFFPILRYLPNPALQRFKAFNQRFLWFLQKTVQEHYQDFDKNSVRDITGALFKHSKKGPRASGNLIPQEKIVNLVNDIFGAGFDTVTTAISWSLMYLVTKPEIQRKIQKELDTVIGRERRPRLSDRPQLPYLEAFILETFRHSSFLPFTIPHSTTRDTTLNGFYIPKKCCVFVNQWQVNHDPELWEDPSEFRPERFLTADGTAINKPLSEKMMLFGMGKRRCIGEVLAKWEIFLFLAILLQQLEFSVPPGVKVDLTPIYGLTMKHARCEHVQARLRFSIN
# [5] = system: Mycolicibacterium smegmatis; assay: Binding affinity to Mycobacterium smegmatis recombinant DprE1 assessed as dissociation constant; how it was run: as §1
# [6] = system: Mycobacterium tuberculosis; assay: Antimycobacterial activity against Mycobacterium tuberculosis H37Rv at >MIC after 21 to 28 days; type: functional
# [7] = Octanol-water partition coefficient, log D of the compound by shake-flask method; type: physicochemical
# [8] = system: Mycobacterium tuberculosis; assay: Antimycobacterial activity against Mycobacterium tuberculosis over expressing InhA after 5 days by standard microdilution method; type: functional; details: 120 h
# [9] = Permeability of the compound from basolateral to apical side in human Caco2 cells; type: ADME, cell-based; details: Caco-2, read-out: permeability
# Cytochrome P450 3A4 = Cytochrome P450 3A4 (Homo sapiens, UniProt P08684); assay: Inhibition of CYP3A4 (unknown origin); type: ADME; how it was run: as §3
# [10] = Solubility of the compound in 0.1 M phosphate buffer at pH 7.4 after 24 hrs by UV and MS analysis; type: physicochemical
# Haemophilus influenzae [11] = assay: Antimicrobial activity against Haemophilus influenzae ARC446 at 100 uM; type: functional, organism-based; how it was run: as §2
# [12] = system: Mycobacterium tuberculosis; assay: Antimycobacterial activity against Mycobacterium tuberculosis H37Rv under hypoxic condition after 6 days by resazurin assay; type: functional; details: 144 h
# Escherichia coli [13] = assay: Antimicrobial activity against Escherichia coli ARC524 at 100 uM; type: functional, organism-based; how it was run: as §2
# [14] = Intrinsic clearance in human liver microsomes at 1 uM up to 30 mins by LC-MS/MS analysis; type: ADME; details: read-out: CLH
# [15] = system: Mycolicibacterium smegmatis; assay: Binding affinity to Mycobacterium smegmatis recombinant DprE1 assessed as half life; how it was run: as §1
# [16] = Intrinsic clearance in rat cryopreserved hepatocytes assessed per 10^6 cells at 1 uM up to 120 mins by LC-MS/MS analysis; type: ADME, cell-based, Hepatocyte; details: read-out: CLH
# [17] = Fraction unbound in human plasma at 20 uM after 18 hrs by equilibrium dialysis method; type: ADME, cell-free
# [18] = system: Mycolicibacterium smegmatis; assay: Antimicrobial activity against Mycobacterium smegmatis ATCC 607 at 100 uM; type: functional, organism-based
# Cytochrome P450 2C19 = Cytochrome P450 2C19 (Homo sapiens, UniProt P33261); assay: Inhibition of CYP2C19 (unknown origin); type: ADME; how it was run: as §3
# [19] = system: Mycobacterium tuberculosis; assay: Antimycobacterial activity against Mycobacterium tuberculosis over expressing TopA after 5 days by standard microdilution method; type: functional; details: 120 h
# Pseudomonas aeruginosa [20] = assay: Antimicrobial activity against Pseudomonas aeruginosa ARC546 at 100 uM; type: functional, organism-based; how it was run: as §2
# Cytochrome P450 2C9 = Cytochrome P450 2C9 (Homo sapiens, UniProt P11712); assay: Inhibition of CYP2C9 (unknown origin); type: ADME; how it was run: as §3
# [21] = Cytotoxicity against human A549 cells after 72 hrs by resazurin based fluorescence assay; type: cell-based; details: read-out: MIC
# How it was run: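 Cytotoxicity read as MMIC, the MIC on the A549 cell line.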
# [22] = Inhibition of Mycobacterium smegmatis recombinant DprE1 using farnesylphosphoryl-beta-D-ribofuranose as substrate assessed as conversion of amplex red to resorufin after 30 mins; parameters: species or system Mycolicibacterium smegmatis
# How it was run: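 Msm DprE1 (thioredoxin-6His fusion of Msm Rv3790) at 75 nM, preincubated 30 min with 10 μM FAD. Buffer: 50 mM glycylglycine pH 8.5, 200 mM potassium glutamate, 0.002% Brij-35, 2% DMSO, 25 °C. Started with 300 μM farnesylphosphoryl-β-D-ribofuranose, 0.01 mg/mL HRP and 50 μM Amplex Red.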
# Mu-type opioid receptor = Mu-type opioid receptor (Homo sapiens, UniProt P35372); assay: Inhibition of mu opioid receptor (unknown origin)
# How it was run: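 Secondary pharmacology panel of binding, enzyme and functional assays covering 24 molecular targets. Activity recorded as a defined Ki/IC50/EC50.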
# [23] = system: Mycobacterium tuberculosis; assay: Antimycobacterial activity against Mycobacterium tuberculosis H37Rv after 5 days by standard microdilution method; type: functional; details: 120 h
# [24] = Permeability of the compound from apical to basolateral side in human Caco2 cells; type: ADME, cell-based; details: Caco-2, read-out: permeability
# [25] = system: Mycobacterium tuberculosis; assay: Antimycobacterial activity against Mycobacterium tuberculosis over expressing DprE1 after 5 days by standard microdilution method; type: functional; details: 120 h
# [26] = Inhibition of Mycobacterium smegmatis DprE1 Y321H mutant using farnesylphosphoryl-beta-D-ribofuranose as substrate assessed as conversion of amplex red to resorufin after 30 mins; parameters: species or system Mycolicibacterium smegmatis
# How it was run: (§4)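 Recombinant M. smegmatis DprE1 (thioredoxin-6His fusion), wild type or Y321H, 75 nM. Enzyme was preincubated 30 min in FAD assay mix: 50 mM glycylglycine pH 8.5, 200 mM potassium glutamate, 10 μM FAD, 0.002% Brij-35, 2% DMSO. Reaction was started with 300 μM farnesylphosphoryl-β-D-ribofuranose, 0.01 mg/mL HRP and 50 μM amplex red at 25 °C.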
# Pseudomonas aeruginosa [27] = assay: Antimicrobial activity against Pseudomonas aeruginosa ARC545 at 100 uM; type: functional, organism-based; how it was run: as §2
# Streptococcus pneumoniae = assay: Antimicrobial activity against Streptococcus pneumoniae ARC548 at 100 uM; type: functional, organism-based; how it was run: as §2
# [28] = system: Mycolicibacterium smegmatis; assay: Antimicrobial activity against Mycobacterium smegmatis mc2155 at 100 uM; type: functional, organism-based; details: str. MC2 155
# Candida albicans = assay: Antimicrobial activity against Candida albicans ARC527 at 100 uM; type: functional, organism-based; how it was run: as §2
# [29] = system: Mycolicibacterium smegmatis; assay: Ratio of IC50 for Mycobacterium smegmatis DprE1 Y321H mutant to IC50 for Mycobacterium smegmatis recombinant wild type DprE1; how it was run: as §4
# [30] = system: Mycobacterium tuberculosis; assay: Antimycobacterial activity against Mycobacterium tuberculosis over expressing PimA after 5 days by standard microdilution method; type: functional; details: 120 h
# Staphylococcus aureus = assay: Antimicrobial activity against Staphylococcus aureus ARC517 at 100 uM; type: functional, organism-based; how it was run: as §2
# Chain of Voltage-gated inwardly rectifying potassium channel KCNH2 (Q12809 whole entry): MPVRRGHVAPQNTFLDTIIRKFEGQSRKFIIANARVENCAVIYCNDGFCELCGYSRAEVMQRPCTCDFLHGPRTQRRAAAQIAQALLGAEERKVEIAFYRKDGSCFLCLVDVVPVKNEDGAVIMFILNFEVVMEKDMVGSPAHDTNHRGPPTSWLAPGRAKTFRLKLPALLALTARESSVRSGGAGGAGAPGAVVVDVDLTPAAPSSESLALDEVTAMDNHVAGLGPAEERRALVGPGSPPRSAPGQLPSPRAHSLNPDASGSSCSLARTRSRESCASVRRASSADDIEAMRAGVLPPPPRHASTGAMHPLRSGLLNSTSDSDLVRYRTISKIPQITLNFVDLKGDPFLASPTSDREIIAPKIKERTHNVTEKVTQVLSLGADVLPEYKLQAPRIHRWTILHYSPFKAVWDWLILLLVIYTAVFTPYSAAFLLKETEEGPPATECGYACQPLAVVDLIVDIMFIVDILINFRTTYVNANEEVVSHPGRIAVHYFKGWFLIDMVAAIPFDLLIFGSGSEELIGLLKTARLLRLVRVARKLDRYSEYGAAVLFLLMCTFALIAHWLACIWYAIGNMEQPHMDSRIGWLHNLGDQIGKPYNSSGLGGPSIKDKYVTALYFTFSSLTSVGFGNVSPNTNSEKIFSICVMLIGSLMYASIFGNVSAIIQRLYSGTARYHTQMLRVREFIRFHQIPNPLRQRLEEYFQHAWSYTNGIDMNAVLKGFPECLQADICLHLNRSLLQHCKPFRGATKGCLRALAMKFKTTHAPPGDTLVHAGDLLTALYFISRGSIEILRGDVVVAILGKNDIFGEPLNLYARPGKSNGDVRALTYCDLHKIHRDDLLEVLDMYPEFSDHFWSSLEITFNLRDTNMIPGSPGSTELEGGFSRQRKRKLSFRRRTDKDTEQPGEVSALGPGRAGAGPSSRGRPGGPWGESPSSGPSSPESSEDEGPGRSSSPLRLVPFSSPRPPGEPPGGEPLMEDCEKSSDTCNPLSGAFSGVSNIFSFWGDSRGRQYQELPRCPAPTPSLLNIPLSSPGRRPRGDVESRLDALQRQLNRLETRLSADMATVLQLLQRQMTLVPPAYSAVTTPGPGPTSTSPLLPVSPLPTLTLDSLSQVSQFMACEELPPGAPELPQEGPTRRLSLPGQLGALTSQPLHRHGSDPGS
# Chain of Cytochrome P450 2C9 (P11712 whole entry): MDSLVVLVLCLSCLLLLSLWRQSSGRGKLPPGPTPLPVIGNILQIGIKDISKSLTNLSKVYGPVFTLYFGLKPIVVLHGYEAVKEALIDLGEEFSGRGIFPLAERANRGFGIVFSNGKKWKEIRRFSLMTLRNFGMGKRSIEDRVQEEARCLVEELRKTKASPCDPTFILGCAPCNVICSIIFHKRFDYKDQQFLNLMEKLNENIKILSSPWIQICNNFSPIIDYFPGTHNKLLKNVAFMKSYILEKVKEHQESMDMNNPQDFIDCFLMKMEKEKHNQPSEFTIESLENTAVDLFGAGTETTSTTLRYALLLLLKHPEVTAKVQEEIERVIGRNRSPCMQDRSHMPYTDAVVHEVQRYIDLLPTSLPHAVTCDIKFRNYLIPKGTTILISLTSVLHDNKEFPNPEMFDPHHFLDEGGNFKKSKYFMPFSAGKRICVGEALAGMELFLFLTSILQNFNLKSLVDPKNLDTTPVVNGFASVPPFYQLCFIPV
# Chain of Cytochrome P450 2D6 (P10635 whole entry, canonical isoform): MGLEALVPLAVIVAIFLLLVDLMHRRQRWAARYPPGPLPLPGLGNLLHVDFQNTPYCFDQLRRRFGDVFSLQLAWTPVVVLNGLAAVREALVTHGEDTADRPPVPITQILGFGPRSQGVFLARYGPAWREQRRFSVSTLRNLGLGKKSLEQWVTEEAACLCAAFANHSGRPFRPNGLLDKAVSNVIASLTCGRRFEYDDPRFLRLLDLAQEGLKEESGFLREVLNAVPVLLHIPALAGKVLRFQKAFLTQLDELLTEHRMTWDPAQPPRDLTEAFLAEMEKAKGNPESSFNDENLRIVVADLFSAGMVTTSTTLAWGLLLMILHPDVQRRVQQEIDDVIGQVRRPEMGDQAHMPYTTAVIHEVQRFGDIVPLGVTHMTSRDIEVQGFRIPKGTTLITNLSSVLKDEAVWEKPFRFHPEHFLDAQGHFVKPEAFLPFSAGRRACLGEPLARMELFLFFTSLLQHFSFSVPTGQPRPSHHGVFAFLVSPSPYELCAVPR
# Chain of Mu-type opioid receptor (P35372 whole entry): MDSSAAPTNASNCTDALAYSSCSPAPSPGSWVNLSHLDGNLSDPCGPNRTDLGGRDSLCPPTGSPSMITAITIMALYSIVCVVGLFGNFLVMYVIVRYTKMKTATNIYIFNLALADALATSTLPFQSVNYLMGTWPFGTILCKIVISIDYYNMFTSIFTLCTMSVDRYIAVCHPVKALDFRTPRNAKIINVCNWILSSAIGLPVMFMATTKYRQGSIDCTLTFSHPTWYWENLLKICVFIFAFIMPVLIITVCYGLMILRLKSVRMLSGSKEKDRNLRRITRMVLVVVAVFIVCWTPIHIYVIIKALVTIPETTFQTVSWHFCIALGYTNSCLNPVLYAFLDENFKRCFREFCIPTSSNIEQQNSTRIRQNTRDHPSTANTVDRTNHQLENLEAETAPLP
# Chain of Cytochrome P450 3A4 (P08684 whole entry): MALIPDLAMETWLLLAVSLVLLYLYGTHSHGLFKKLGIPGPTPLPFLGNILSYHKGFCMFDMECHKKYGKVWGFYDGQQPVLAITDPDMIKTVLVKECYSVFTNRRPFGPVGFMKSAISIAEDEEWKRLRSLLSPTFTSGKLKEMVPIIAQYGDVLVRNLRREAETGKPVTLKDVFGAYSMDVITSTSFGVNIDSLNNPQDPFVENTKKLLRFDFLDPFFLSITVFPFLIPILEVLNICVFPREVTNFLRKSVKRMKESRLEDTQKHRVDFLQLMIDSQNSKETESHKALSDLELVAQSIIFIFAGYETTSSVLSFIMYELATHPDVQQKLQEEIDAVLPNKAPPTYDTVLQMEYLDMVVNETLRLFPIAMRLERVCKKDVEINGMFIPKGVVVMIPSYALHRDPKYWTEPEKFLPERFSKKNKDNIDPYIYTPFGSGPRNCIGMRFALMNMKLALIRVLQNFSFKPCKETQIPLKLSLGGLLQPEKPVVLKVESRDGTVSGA
# Chain of Cytochrome P450 2C19 (P33261 whole entry): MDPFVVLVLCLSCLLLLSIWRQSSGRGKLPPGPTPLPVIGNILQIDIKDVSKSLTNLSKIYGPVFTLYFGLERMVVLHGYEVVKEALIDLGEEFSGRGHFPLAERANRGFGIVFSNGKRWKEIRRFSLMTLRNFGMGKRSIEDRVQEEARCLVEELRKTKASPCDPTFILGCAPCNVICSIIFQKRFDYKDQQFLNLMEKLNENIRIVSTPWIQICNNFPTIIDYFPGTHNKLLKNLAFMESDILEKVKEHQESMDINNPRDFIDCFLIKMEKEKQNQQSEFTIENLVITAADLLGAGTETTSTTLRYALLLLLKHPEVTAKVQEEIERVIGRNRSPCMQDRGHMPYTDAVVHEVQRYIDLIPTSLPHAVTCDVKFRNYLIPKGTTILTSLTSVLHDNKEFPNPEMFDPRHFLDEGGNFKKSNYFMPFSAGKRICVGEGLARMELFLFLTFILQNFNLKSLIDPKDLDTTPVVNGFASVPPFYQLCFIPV
structure (smiles),measurement,setting,value
Cn1ncc(C(=O)N2CCC(Nc3cc(=O)[nH]c4ccccc34)CC2)c1Cl,TIME,[1],1.73 h
same,Activity,Escherichia coli [2],inactive
same,Activity,Klebsiella pneumoniae,inactive
same,Activity,Haemophilus influenzae [3],inactive
same,IC50,[4],> 100 µM
same,INH,Cytochrome P450 2D6,> 30 µM
same,INH,Cytochrome P450 1A2,> 30 µM
same,Kdiss,[5],0.00016 s⁻¹
same,MBC,[6],6.3 µM
same,logD,[7],1.6
same,MIC,[8],6.3 µM
same,Papp B→A,[9],14 ×10⁻⁶ cm/s
same,INH,Cytochrome P450 3A4,> 30 µM
same,solubility at 24 h,[10],255 µM
same,Activity,Haemophilus influenzae [11],inactive
same,IC80,[12],> 100 µM
same,Activity,Escherichia coli [13],inactive
same,microsomal CLint at 1 µM,[14],< 4 µL/min/mg
same,T1/2,[15],1.2 h
same,hepatocyte CLint at 1 µM,[16],1.5 µL/min/1e6 cells
same,"fraction unbound at 18 h, 20 µM",[17],0.3
same,Activity,[18],inactive
same,INH,Cytochrome P450 2C19,> 30 µM
same,MIC,[19],3.1 µM
same,Activity,Pseudomonas aeruginosa [20],inactive
same,INH,Cytochrome P450 2C9,> 30 µM
same,MCC at 72 h,[21],> 200 µM
same,IC50,[22],0.15 µM
same,IC50,Mu-type opioid receptor,21.9 µM
same,MIC,[23],6.25 µM
same,Papp A→B,[24],0.5 ×10⁻⁶ cm/s
same,MIC,[25],> 100 µM
same,IC50,[26],> 10 µM
same,Activity,Pseudomonas aeruginosa [27],inactive
same,Activity,Streptococcus pneumoniae,inactive
same,Activity,[28],inactive
same,Activity,Candida albicans,inactive
same,fold change (FC),[29],> 63
same,MIC,[30],3.1 µM
same,Activity,Staphylococcus aureus,inactive
